In PMC2647857 (Journal of the American Chemical Society, 2009):
Like-named read-outs stand apart in the source and are kept apart here.

Columns and labels:
[1] = read-out: Kd for NO dissociation, Fe(III), cited from earlier work
[2] = ligand-free, cited from earlier work
[3] = NO bound, cited from earlier work
[4] = Spectroelectrochemical midpoint potential of the NO complex; type: physicochemical, Rhodnius prolixus; settings: NO bound
How it was run: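 Spectroelectrochemistry of ~0.05 mM E. coli-expressed protein in 0.1 M sodium phosphate or acetate at pH 5.5, 6.5 and 7.5, 27 ± 1 °C. SNAP supplied NO at a level fully complexing both oxidation states. Ag/AgCl reference ([…] mV vs SHE). Absorbance versus applied potential fit to Nernst equation; pH dependence and mutant−standard differences derived.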

[5] = Spectroelectrochemical midpoint potential, ligand-free; type: physicochemical, Rhodnius prolixus; settings: ligand-free
[6] = Imidazole binding constant to Fe; set-up: species or system Rhodnius prolixus; settings: pH 5.5
[7] = NO binding constant to Fe; set-up: species or system Rhodnius prolixus; settings: pH 7.5

Molecule	increase of imidazole binding constant compared to wild-type [6]	NO formation constant Kf, Fe(III) form ([7]; listed as M0-containing NP1)	Kd ([7]; read-out: NO dissociation constant Kd, Fe(III) form)	Kd ([1]; pH 5.5 ref 19)	Kd ([1]; pH 7.5 ref 19)	Em ([2]; pH 5.5, 27 °C ref 15)	Em ([2]; pH 7.5, 27 °C ref 15)	Em,NO ([3]; pH 5.5, 27 °C ref 15)	Em,NO ([4]; pH 6.5, 27 °C)	Em,NO ([4]; pH 7.5, 27 °C)	ΔEm = Em(mutant)−Em(standard) ([5]; pH 5.5)	Em ([5]; pH 5.5, 27 °C)	ΔEm = Em(mutant)−Em(standard) ([5]; pH 7.5)	Em ([5]; pH 7.5, 27 °C)	ΔpHΔ(Em,NO) = ΔEm,NO(pH7.5) − ΔEm,NO(pH5.5) [4]	ΔEm,NO = Em(mutant)−Em(standard) ([4]; pH 5.5)	Em,NO ([4]; pH 5.5, 27 °C)	ΔEm,NO = Em(mutant)−Em(standard) ([4]; pH 6.5)	ΔEm,NO = Em(mutant)−Em(standard) ([4]; pH 7.5)	Em,NO ([3]; pH 7.5, 27 °C ref 15)
NP4: recombinant wild-type nitrophorin 4 of Rhodnius prolixus, native A1 as first residue (protein, UniProt Q94734 22-205, looked up) Nitrophorin-4: ACTKNAIAQTGFNKDKYFNGDVWYVTDYLDLEPDDVPKRYCAALAAGTASGKLKEALYHYDPKTQDTFYDVSELQVESLGKYTANFKKVDKNGNVKVAVTAGNYYTFTVMYADDSSALIHTCLHKGNKDLGDLYAVLNRNKDAAAGDKVKSAVSAATLEFSKFISTKENNCAYDNDSLKSLLTK				50 nM	120 nM	−259±2 mV vs. SHE	−278±4 mV vs. SHE	94±5 mV vs. SHE	44±2 mV vs. SHE	59±2 mV vs. SHE										
NP4-D30A: site-directed mutant of NP4, D30 replaced by Ala (protein, UniProt Q94734 22-205, looked up, variant D30A) Nitrophorin-4: ACTKNAIAQTGFNKDKYFNGDVWYVTDYLALEPDDVPKRYCAALAAGTASGKLKEALYHYDPKTQDTFYDVSELQVESLGKYTANFKKVDKNGNVKVAVTAGNYYTFTVMYADDSSALIHTCLHKGNKDLGDLYAVLNRNKDAAAGDKVKSAVSAATLEFSKFISTKENNCAYDNDSLKSLLTK									163±4 mV vs. SHE		46±2 mV	−213±1 mV vs. SHE	62±4 mV	−216±2 mV vs. SHE	53±6 mV	87±5 mV	181±2 mV vs. SHE	119±5 mV	139±2 mV	

Further lines, with some results ahead:

increase of imidazole binding constant compared to wild-type [6]	NO formation constant Kf, Fe(III) form ([7]; listed as M0-containing NP1)	Kd ([7]; read-out: NO dissociation constant Kd, Fe(III) form)	Molecule	Kd ([1]; pH 5.5 ref 19)	Kd ([1]; pH 7.5 ref 19)	Em ([2]; pH 5.5, 27 °C ref 15)	Em ([2]; pH 7.5, 27 °C ref 15)	Em,NO ([3]; pH 5.5, 27 °C ref 15)	Em,NO ([4]; pH 6.5, 27 °C)	Em,NO ([4]; pH 7.5, 27 °C)	ΔEm = Em(mutant)−Em(standard) ([5]; pH 5.5)	Em ([5]; pH 5.5, 27 °C)	ΔEm = Em(mutant)−Em(standard) ([5]; pH 7.5)	Em ([5]; pH 7.5, 27 °C)	ΔpHΔ(Em,NO) = ΔEm,NO(pH7.5) − ΔEm,NO(pH5.5) [4]	ΔEm,NO = Em(mutant)−Em(standard) ([4]; pH 5.5)	Em,NO ([4]; pH 5.5, 27 °C)	ΔEm,NO = Em(mutant)−Em(standard) ([4]; pH 6.5)	ΔEm,NO = Em(mutant)−Em(standard) ([4]; pH 7.5)	Em,NO ([3]; pH 7.5, 27 °C ref 15)
1 log unit			NP4-E55Q: site-directed mutant of NP4, buried E55 replaced by Gln (protein, UniProt Q94734 22-205, looked up, variant E55Q) Nitrophorin-4: ACTKNAIAQTGFNKDKYFNGDVWYVTDYLDLEPDDVPKRYCAALAAGTASGKLKQALYHYDPKTQDTFYDVSELQVESLGKYTANFKKVDKNGNVKVAVTAGNYYTFTVMYADDSSALIHTCLHKGNKDLGDLYAVLNRNKDAAAGDKVKSAVSAATLEFSKFISTKENNCAYDNDSLKSLLTK						67±2 mV vs. SHE	126±2 mV vs. SHE	68±3 mV	−191±3 mV vs. SHE	82±4 mV	−196±2 mV vs. SHE	73±6 mV	−6±5 mV	88±1 mV vs. SHE	23±3 mV	67±2 mV	
	1e+06 M⁻¹	1000 nM	NP1: recombinant wild-type nitrophorin 1 of Rhodnius prolixus, NO-carrying heme protein, with M0 present (protein, UniProt Q26239 24-207, looked up, N-terminal Met0 retained) Nitrophorin-1: KCTKNALAQTGFNKDKYFNGDVWYVTDYLDLEPDDVPKRYCAALAAGTASGKLKEALYHYDPKTQDTFYDVSELQEESPGKYTANFKKVEKNGNVKVDVTSGNYYTFTVMYADDSSALIHTCLHKGNKDLGDLYAVLNRNKDTNAGDKVKGAVTAASLKFSDFISTKDNKCEYDNVSLKSLLTK			−274±2 mV vs. SHE	−303±4 mV vs. SHE	154±5 mV vs. SHE	118±3 mV vs. SHE											127±4 mV vs. SHE
